Measurements pooled from the literature.
Protocols differ between the studies behind these lines.
Target: Serine/threonine-protein kinase N2 (PKN2, Homo sapiens, UniProt Q16513)

SMILES	test	setting	measurement	result
CN1CCN(C(=O)c2ccc(NC(=O)Nc3ccc(N(C)c4ccnc(Nc5ccc(CS(C)(=O)=O)cc5)n4)cc3)cc2)CC1	binding	1 µM	remaining binding	100%
C1=C/COCc2cc(ccc2OCCN2CCCC2)Nc2nccc(n2)-c2cccc(c2)COC/1	binding	0.1 µM	remaining binding	100%
C=CC(=O)N1CCC([C@@H]2CCNc3c(C(N)=O)c(-c4ccc(Oc5ccccc5)cc4)nn32)CC1	enzyme activity, inhibitor	1 µM	inhibition	24%
CC(C)S(=O)(=O)c1ccc2nccc(Nc3ccc4sc(C5CCCC5)nc4c3)c2c1	enzyme activity, inhibitor	1 µM	activity vs control	116%
CCCCC(=O)Nc1ccc(-c2ccc3ncn(CCC)c(=O)c3c2)cn1	binding, competition with immobilised ligand	0.5 µM	remaining binding	87%
Cc1ccc(NC(=O)c2ccnc(C(F)(F)F)c2)cc1-c1cc(OCCO)nc(N2CCOCC2)c1	binding	1 µM	remaining binding	89%
CC#CC(=O)N1CCC[C@H]1c1nc(-c2ccc(C(=O)Nc3ccccn3)cc2)c2c(N)nccn12	enzyme activity, inhibitor	1 µM	inhibition	0%
Cc1cc(O)c(-c2ccc([C@@H](C)CN(C)C)cc2)c2c1[nH]c(=O)c1sccc12	enzyme activity, inhibitor	0.1 µM	inhibition	13.8%
